DNMT1 block – DNMT1 (human) enzyme inhibition; P26358; DNMT1 molecular beacon, Hinp1I cleavage, fluorescence; inhibition (reported as % activation of signal), % at 10 µM; actives 0.83% (n = 360,000); in the data active = inhibition above about 50%
SUMO1-SIM PPI – SUMO1-SIM interaction modulation; actives 0.33% (n = 360,000); AID 602429; SUMO1 binding to a labelled peptide, TR-FRET, 1 h; P63165; inhibition, % at 20 µM; in the data active = inhibition above about 37%
Scp1 inh – Scp-1 (human) phosphatase inhibition; AID 493091; actives 0.88% (n = 340,000); Recombinant Scp1, phosphopeptide, malachite green phosphate absorbance; inhibition, % at 20 µM; Q9GZU7;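 active = inhibition above about 50% at 20 µM, limit read from the data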;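 also: plate controls were DMSO wells with enzyme for no effect and wells lacking enzyme for full effect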
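Times: enzyme reaction 45 min at room temperature, colour 5 min, stabilisation 30 min. Material: SCP-1 catalytic fragment, aa 76-261. Medium: Acidic Tris acetate buffer with magnesium and detergent. Signal: colorimetric free-phosphate detection, absorbance 630 nm. Read-out basis: % inhibition of SCP-1 phosphate liberation. Reagent: Phosphorylated 17-residue peptide substrate.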
STEP block – blocks human striatal-enriched tyrosine phosphatase. actives 0.25% (n = 360,000). P54829. AID 588621. inhibition, % at 20 µM. recombinant STEP, OMFP fluorogenic substrate, fluorescence;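 active = inhibition at 20 µM, scaled per plate between control wells, above about 37%, limit read from the data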;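 also: 0% = DMSO with enzyme and substrate and 100% = substrate only without enzyme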
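Material: STEP (striatal-enriched tyrosine phosphatase) enzyme, cell-free; Compound dosing: 20 µM single dose in 1% DMSO; Technique: fluorescence read at 480 nm ex / 540 nm em; Times: reaction 20 min, ambient temperature; Medium: 50 mM Bis-Tris pH 6.0 with 2.5 mM DTT and 0.005% Tween 20; Also added: OMFP at 25 µM.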
LMPTP block – blocks human LMPTP phosphatase; recombinant LMPTP-A, OMFP fluorogenic substrate, fluorescence intensity; AID 651560; actives 0.22% (n = 360,000); inhibition, % at 20 µM;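 active = compounds that cut the enzyme signal by at least half of the control window in the single-dose screen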;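 also: plate controls were DMSO wells with enzyme plus substrate for no effect and substrate without enzyme for full effect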
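test system = LMPTP-A | amount = 0.625 nM LMPTP-A final | reagent = fluorogenic phosphatase substrate OMFP at 400 µM final | incubation = 50 min at room temperature | benchmarks = no-enzyme low control, uninhibited high control | medium = Bis-Tris pH 6.0, DTT, detergent | signal = fluorescence intensity of OMFP turnover product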
Numbers without * were called inactive; x = no result given; + = active, no number; ! = a repeat was not active. An excerpt weighted towards active compounds, which were near 1.7% of everything screened.

SMILES	DNMT1 block	SUMO1-SIM PPI	Scp1 inh	STEP block	LMPTP block
COc1ccccc1-n1c2nc3ccccc3nc2c2c(=O)n(-c3cc(C)cc(C)c3)cnc21	-2.4	-26.2	6.4	2.9	1.6
CC(=O)Nc1ccc(C(=O)Nc2cccc(-c3cnc4ccccc4n3)c2)cc1	33.5	48.7*	20.7	14.6	40.2
O=c1[nH]c2ccccc2c2nc(-c3cccc(S(=O)(=O)N4CCCC4)c3)nn12	-1.8	42.3*	7.7	9.1	7.3
N#Cc1c(-c2ccccc2)c(C#N)c2nc3ccccc3n2c1N	-20.1	-4.8	-1.0	-0.6	1.3
O=C(c1ccccc1)C(Nc1ccccn1)c1ccccc1 (configuration not stated)	-1.4	-4.1	3.8	-1.9	-0.2
Cc1ccccc1C(=O)N1CCC(C(N)=O)CC1	1.6	55.2*	-5.9	1.7	-1.6
Nc1cccc(N2C(=O)c3cccc4c(N)ccc(c34)C2=O)c1	40.2	-67.6	-7.7	-32.4	-2.0
O=S(=O)(O)c1cc(O)c(N=Nc2ccc(O)cc2O)c2ccccc12	55.0*	43.7*	61.0*	10.2	49.7
Cc1ccc(F)c(S(=O)(=O)NC(=O)C2(C)CCN2C(=O)COc2ccc(Cl)cc2)c1 (configuration not stated)	-2.5	1.0	x	-2.7	-1.5
c1ccc2c(N3CCCCC3)nc(N3CCCCC3)nc2c1	2.6	-3.5	0.2	2.4	1.3
COc1ccc(/C=N/OCC(=O)N=Nc2c(O)[nH]c3ccc(Br)cc23)cc1	79.2*	-9.1	-3.2	3.2	5.2
CSc1ccc(C2=C/C(=C3/SC(=S)NC3=O)c3ccccc3O2)cc1	70.3*	-17.6	-11.7	3.0	1.9
CC(C)CC1=C/C(=C/c2ccc(-c3ccccc3)o2)C(=O)O1	92.3*	14.1	15.4	4.2	3.8
COC(=O)/C(=C\Nc1ccc(Cl)cc1Cl)NC(=O)c1ccc(OC)cc1	-1.1	39.6*	-10.4	2.0	2.9
C#CCOCCOCCOCCNc1nc(N2CCN(C(=O)CCCCCCCCCCNC(=O)[C@H](CCCCN)n3cc(C[C@@H](C)CC)nn3)CC2)nc(N2CCN(C(=O)CCCCCCCCCCNC(=O)[C@H](CCCN=C(N)N)n3cc(C[C@@H](C)CC)nn3)CC2)n1	-227.3	72.1*	58.2*	29.2	13.9
CCN(CC(=O)Nc1c(F)cccc1F)C(=O)/C=C/c1ccc2ccccc2n1	101.8*	77.3*	85.9*	41.7*	71.0*
CCOC(=O)N1CCN(c2cc(NCCC(=O)O)c3c4c(onc24)-c2ccccc2C3=O)CC1	67.2*	43.6*	75.8*	-17.1	9.5
CC(C)(C)c1ccc(C(=O)OCC(=O)NC2CC2)cc1	-0.2	-4.2	-13.1	-0.8	0.1
Cc1ccc(-c2csc(C3=C(O)CN(NC(=O)c4ccc([N+](=O)[O-])cc4)C3=N)n2)cc1	36.4	-0.5	22.9	3.7	13.5
CSc1ccc(/C=N/Nc2cccc(C(=O)O)c2)cc1	105.1*	70.0*	80.9*	59.7*	14.0
Cc1ccc(/C=C(\C#N)C(=O)NCC2CCCO2)o1 (configuration not stated)	-3.8	-10.2	1.2	0.6	0.2
CCn1cc(C(=O)O)c(=O)c2cc(F)c(N3CCN(C(=S)NC(=O)c4ccccc4F)CC3)cc21	-0.5	-6.9	-12.3	2.4	69.6*
COc1ccc(/C=C(\C#N)C(=O)NCc2ccccc2)cc1O	0.9	-26.2	1.6	-2.2	-0.4
O=C1SC(SCc2ccccc2)=N/C1=C\c1ccc(C(=O)O)cc1	2.1	-0.7	16.9	4.0	1.5
CC(C)C[C@H]1CN(CCCC[C@H]2CNC(=O)C(=O)N2CCc2ccc(O)cc2)C(=O)C(=O)N1CCc1ccc(O)cc1	x	5.4	x	x	-0.1
SMILES	DNMT1 block	SUMO1-SIM PPI	Scp1 inh	STEP block	LMPTP block
CCn1c2ccccc2nc2cc3c(cc21)c(Cl)c(=O)c1ccccc13	61.3*	20.6	x	2.8	4.9
O=C(Nc1ccc(N2CCCCC2)cc1)c1ccccc1	-6.7	-5.6	-3.8	0.6	-0.2
CCC[n+]1c(C)sc2c3c(ccc21)CCCC3	33.3	3.4	98.1*	2.5	4.6
CC1(C)OC1(C#N)c1ccccc1 (configuration not stated)	1.6	0.1	-6.7	-2.0	-3.4
CN(c1ccccc1)S(=O)(=O)c1ccc(C(=O)N2CCN(c3ccccc3F)CC2)cc1	1.1	4.1	-6.5	2.3	0.1
COc1ccc(C(=O)NNC(=O)Cc2nc3nc(C)cc(C)n3n2)cc1	2.3	-0.3	-4.5	-4.3	-2.3
Cc1onc(-c2ccccc2)c1C(=O)NC(=S)NNC(=O)c1cc(-c2ccc(F)cc2)n[nH]1	-6.3	12.8	-15.4	5.1	2.4
O=C(Nc1ccccn1)c1ccc(Br)s1	0.3	-0.7	-8.1	1.4	0.4
Cc1ccc(NC(=O)Cn2c(O)c(N=NC(N)=O)c3ccccc32)cc1	1.0	-29.5	-8.4	-2.8	-0.6
Cc1cc(C)c2nc(C)cc(N/N=C/c3ccc(O)cc3)c2c1	61.9*	30.2	-4.5	4.5	69.1*
CC(=O)c1ccc(NC(=O)c2ccc(CNc3c(N4CCOCC4)c(=O)c3=O)cc2)cc1	6.6	-0.1	-4.1	-0.4	1.0
Cc1cc(=O)oc2cc(OCC(=O)NCCCN3CCOCC3)ccc12	0.3	40.3*	-3.1	1.0	-1.2
CCCCCCCCCCCCCCCC[n+]1cccc2ccccc21	-8.0	82.8*	75.2*	17.6	3.8
O=C(CCN1C(=O)/C(=C\C=C\c2ccccc2)SC1=S)Nc1ccc(C(=O)O)cc1	17.5	-0.3	87.9*	86.7*	82.9*
CCc1cc2c(=O)c(-c3cnn(-c4ccccc4)c3)c(C)oc2cc1OCC(=O)Nc1ccc(F)c(F)c1	11.1	-15.8	-8.2	-1.5	2.2
COc1ccccc1NC(=O)C(C)OC(=O)CC1CCCCC1 (configuration not stated)	-0.2	6.6	-10.4	3.6	-0.2
Cc1cccc(N2CCN(C(=O)CN3C(=O)NC(C)(C4CC4)C3=O)CC2)c1C (configuration not stated)	46.5	44.7*	-0.1	0.9	0.6
CCOc1ccc(NC(=O)c2ccc(CNc3c(N4CCCC4)c(=O)c3=O)cc2)cc1	4.2	44.7*	-1.7	0.5	-1.1
Nc1ncnc(N2CCc3ccccc32)c1[N+](=O)[O-]	-1.7	-18.4	-14.4	7.4	1.1
O=C1/C(=C\c2ccco2)SC(=S)N1c1ccc(O)cc1	-8.5	-10.7	-5.2	3.3	-2.3
O=c1cc(-c2ccccc2)oc2cc(O)ccc12	0.2	-4.0	-10.0	-2.7	0.1
Cc1cccc(-n2nc3c(c2NC(=O)c2ccco2)CSC3)c1C	86.5*	6.4	49.7	2.2	3.8
COC(=O)/C(=C\Nc1ccc(OC)cc1)NC(=O)c1ccc(Cl)cc1Cl	-5.2	-0.6	3.8	2.5	-1.8
CCS(=O)(=O)N1CCC2(CC1)OCCN2S(=O)(=O)c1ccc(OC)cc1	0.8	-3.8	-6.1	-2.0	-0.9
COC(=O)c1ccc(NC(=O)Nc2ccc([N+](=O)[O-])cc2)cc1	0.5	0.0	8.1	23.9	84.7*
COc1ccccc1C(=O)NC(=Nc1nc2ccccc2o1)NC(=O)c1ccccc1OC	0.2	67.0*!	-6.7	-2.7	1.4
